Reference: PMC4629265 (Acta Pharmaceutica Sinica. B, 2015)

Experiments:
Assay type in all cases: cell-based
Vero cells = assay: Cytotoxicity on Vero cells, CPE method; conditions: 3 d
How it was run: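 Vero cells were seeded at 3×10⁴ cells/well and incubated overnight. Test compounds were then added at different concentrations in triplicate and incubated 3 d, with cytotoxicity scored by CPE. TC50, the concentration inhibiting 50% of cell growth versus untreated controls, was calculated by Reed and Muench.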

[1] = Cytotoxicity in Huh7.5 cells, MTT assay; conditions: human
How it was run: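 Huh7.5 cells were plated at 1×10⁴ cells/well. After 6 h the medium was replaced with fresh medium containing test compound at various concentrations. Viability was read by MTT at 96 h, and CC50 was calculated by the Reed & Muench method.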

HCV = assay: Anti-HCV assay in infected Huh7.5 cells, HCV RNA by RT-PCR; conditions: Hepatitis C virus, Huh7.5, 96 h, read-out: IC50 (anti-HCV activity)
How it was run: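 Huh7.5 cells (DMEM, 10% inactivated FBS) were seeded at 3×10⁴ cells/cm². After 6 h they were infected with chimeric J6/JFH/JC1 HCV stock (45 u/cell) and given test compound at the same time, with an NS3/4A protease inhibitor as positive control. At 96 h, intracellular total RNA was extracted and HCV RNA quantified by one-step RT-PCR. IC50 was calculated by Reed & Muench.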

EV71 (strain SZ-98) = assay: Anti-EV71 assay in Vero cells, CPE method; conditions: EV71 strain SZ-98, Vero cells
How it was run: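 Vero cells (MEM, 10% FBS) at 3×10⁴ cells/well were infected with 100TCID50 EV71 strain SZ-98. Test compounds were added immediately at various concentrations and incubated another 48 h. Cytopathic effect was scored, with pirodavir as positive control. IC50 was determined by the Reed and Muench method.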

`CCC(=O)Nc1cc(C(=O)Nc2ccc(Cl)cc2)ccc1O` [Compound 35, N-(4-Chlorophenyl)-4-hydroxy-3-propionamidobenzamide] showed a TC50 (Vero cells) of 100.79 ± 0.00 µM.

`CCC[C@H](NC(=O)[C@@H]1[C@H]2CCC[C@H]2CN1C(=O)[C@@H](NC(=O)[C@@H](NC(=O)c1cnccn1)C1CCCCC1)C(C)(C)C)C(=O)C(=O)NC1CC1` [VX-950, telaprevir, reference compound] gave a CC50 at 96 h [1] of 21.3 ± 4.7 µM and an IC50 (HCV) of 0.01 µM.

With “N-(2,3-Dihydrobenzo[b][1,4]dioxin-6-yl)-4-methyl-3-(methylamino)benzamide [Compound 44]” the TC50 (Vero cells) was 322.65 ± 0.00 µM and the “anti-EV71 activity (in words)” value (EV71 (strain SZ-98)) was “poor”.

For `CCC(=O)Nc1cc(C(=O)Nc2ccc(N3CCN(C)CC3)cc2)ccc1OC` [Compound 27, N-(4-(4-Methylpiperazin-1-yl)phenyl)-4-methoxy-3-propionamidobenzamide], the TC50 (Vero cells) was 291.60 ± 0.00 µM and the “anti-EV71 activity (in words)” value (EV71 (strain SZ-98)) was “did not display antiviral activity”.

`CNc1cc(C(=O)Nc2ccc(C3CCCCC3)cc2)ccc1OC` [Compound 33, N-(4-Cyclohexylphenyl)-4-methoxy-3-(methylamino)benzamide] gave a CC50 at 96 h [1] of 40 ± 7.25 µM and an IC50 (HCV) of 34.6 ± 3.1 µM.

Work on `CCCCc1ccc(NC(=O)c2ccc(OC)c(NC(=O)CC)c2)cc1` [Compound 24, N-(4-Butylphenyl)-4-methoxy-3-propionamidobenzamide] yielded a TC50 (Vero cells) of 36.24 ± 0.00 µM.

With `CCC(=O)Nc1cc(C(=O)CNc2ccc(C(C)(C)C)cc2)ccc1OC` [Compound 50, N-(5-(2-((4-(tert-Butyl)phenyl)amino)acetyl)-2-methoxyphenyl)propionamide] the TC50 (Vero cells) was greater than 20.14 µM and the “anti-EV71 activity (in words)” value (EV71 (strain SZ-98)) was “inactive”.

For `CCC(=O)Nc1cc(C(=O)Nc2ccc(C#N)cc2)ccc1OC` [Compound 26, N-(4-Cyanophenyl)-4-methoxy-3-propionamidobenzamide], the TC50 (Vero cells) was 297.67 µM.

In the case of `CNc1cc(C(=O)Nc2ccc(C(C)(C)C)cc2)ccc1OC` [Compound 31, N-(4-tert-Butylphenyl)-4-methoxy-3-(methylamino)benzamide], the CC50 at 96 h [1] is reported as 56.6 ± 4.2 µM, the IC50 (HCV) is reported as 32 ± 2.14 µM and the TC50 (Vero cells) is reported as 34.23 ± 0.00 µM.

`CNc1cc(C(=O)Nc2ccc(C#N)cc2)ccc1OC` [Compound 34, N-(4-Cyanophenyl)-4-methoxy-3-(methylamino)benzamide] showed a TC50 (Vero cells) greater than 79.07 µM.

For `CNc1cccc(C(=O)Nc2ccc(Cl)cc2)c1` [Compound 42, N-(4-Chlorophenyl)-3-(methylamino)benzamide], the CC50 at 96 h [1] was 164 ± 9.84 µM, the IC50 (HCV) was 19.5 ± 7.18 µM and the TC50 (Vero cells) was greater than 28.5 µM.

For `CNc1cc(C(=O)CNc2ccc(Cl)cc2)ccc1OC` [Compound 55, 2-((4-Chlorophenyl)amino)-1-(4-methoxy-3-(methylamino)phenyl)ethanone], the TC50 (Vero cells) was 73.10 ± 0.00 µM and the “anti-EV71 activity (in words)” value (EV71 (strain SZ-98)) was “inactive”.

Work on `CCC(=O)Nc1cccc(C(=O)Nc2ccc(Cl)cc2)c1` [Compound 41, N-(4-Chlorophenyl)-3-propionamidobenzamide] yielded a CC50 at 96 h [1] greater than 200 µM, an IC50 (HCV) of 7.12 ± 2.48 µM and a TC50 (Vero cells) of 106.12 ± 0.00 µM.

In the case of `CNc1cc(C(=O)Nc2ccc(C(C)C)cc2)ccc1OC` [Compound 30, N-(4-iso-propylphenyl)-4-methoxy-3-(methylamino)benzamide], the TC50 (Vero cells) is reported as greater than 8.29 µM.

Compound `CCOC(=O)c1ccc(OCCC2CCN(c3ccc(C)nn3)CC2)cc1` [Pirodavir, pirodavir, reference compound] has a TC50 (Vero cells) of 49.78 ± 3.96 µM.

With `CNc1cc(C(=O)CNc2ccccc2)ccc1OC` [Compound 54, 1-(4-Methoxy-3-(methylamino)phenyl)-2-(phenylamino)ethanone] the TC50 (Vero cells) was 167.11 ± 34.70 µM and the “anti-EV71 activity (in words)” value (EV71 (strain SZ-98)) was “inactive”.

With `CCC(=O)Nc1cc(C(=O)CNc2ccc(C)cc2)ccc1OC` [Compound 49, N-(2-Methoxy-5-(2-(p-tolylamino)acetyl)phenyl)propionamide] the TC50 (Vero cells) was 98.31 µM and the “anti-EV71 activity (in words)” value (EV71 (strain SZ-98)) was “inactive”.

For `CCCCc1ccc(NC(=O)c2ccc(OC)c(NC)c2)cc1` [Compound 32, N-(4-Butylphenyl)-4-methoxy-3-(methylamino)benzamide], the TC50 (Vero cells) was 41.12 ± 0.00 µM.

Compound `CCc1ccc(NC(=O)c2ccc(OC)c(NC)c2)cc1` [Compound 29, N-(4-Ethylphenyl)-4-methoxy-3-(methylamino)benzamide] has a TC50 (Vero cells) greater than 26.09 µM.

In the case of `CCC(=O)Nc1cc(C(=O)Nc2ccc(C(C)(C)C)cc2)ccc1OC` [Compound 23, N-(4-tert-Butylphenyl)-4-methoxy-3-propionamidobenzamide], the CC50 at 96 h [1] is reported as 30.7 ± 1.25 µM, the IC50 (HCV) is reported as 0.57 µM and the TC50 (Vero cells) is reported as 36.24 ± 0.00 µM.

With “N-(2,3-Dihydrobenzo[b][1,4]dioxin-6-yl)-4-methyl-3-propionamidobenzamide [Compound 43]” the TC50 (Vero cells) was 196.10 ± 0.00 µM and the “anti-EV71 activity (in words)” value (EV71 (strain SZ-98)) was “poor”.

With `CCC(=O)Nc1cc(C(=O)Nc2ccc(C(C)C)cc2)ccc1OC` [Compound 22, N-(4-Iso-propylphenyl)-4-methoxy-3-propionamidobenzamide] the TC50 (Vero cells) was greater than 65.35 µM.

`CNc1cc(C(=O)Nc2cccc(Cl)c2)ccc1OC` [Compound 28, N-(3-Chlorophenyl)-4-methoxy-3-(methylamino)benzamide] gave a TC50 (Vero cells) of 110.50 ± 0.00 µM.

`CCC(=O)Nc1cc(C(=O)Nc2ccc(C(C)(C)C)cc2)ccc1O` [Compound 36, N-(4-tert-Butylphenyl)-4-hydroxy-3-propionamidobenzamide] showed a TC50 (Vero cells) of 86.08 ± 0.00 µM.

With `CCC(=O)Nc1cc(C(=O)Nc2ccc(C3CCCCC3)cc2)ccc1OC` [Compound 25, N-(4-Cyclohexylphenyl)-4-methoxy-3-propionamidobenzamide] the CC50 at 96 h [1] was 122 ± 2.6 µM and the IC50 (HCV) was 2.36 ± 0.12 µM.
